Consider 12 compounds from paper PMC4493932 (MedChemComm, 2013).

Read-outs that look alike come from different tables or passages of the source. Marks after values point to notes of the source that are not given here. Bounds are passed on as bounds.

The test system of one assay is P2Y6R. As to conditions: cited from earlier work; for EC50: read-out: P2Y6R agonist EC50.
Assay [1] has as its target P2Y6R expressed on 1321N1 astrocytoma cells (Homo sapiens, UniProt Q15077). As to the kind of experiment: Flow cytometry. The note with it: for Inhibition of fluorescent binding of 16 to 1321N1-P2Y6R cells: 30 min pre-incubation, then 16 for 2 min, FCM. The format is cell-based. In outline: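 1321N1 human astrocytoma cells stably expressing human P2Y6R were pre-incubated 30 min with known P2Y6R ligands. Cells were then exposed for 2 min to an Alexa Fluor 488-conjugated nucleotide agonist, and labeling was read by flow cytometry. Fluorescence was converted to MESF. Nonspecific binding was defined with 100 μM UDP, and autofluorescence came from receptor-expressing cells without probe.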
In general terms: A flow cytometer gives signals particle by particle.

Assay [2] deals with P2Y6R-expressing 1321N1 astrocytoma cells (Homo sapiens, UniProt Q15077). Put plainly: Fluorescence/confocal microscopy of P2Y6R-expressing 1321N1 astrocytoma cells. Format: cell-based. The note with it: for Inhibition of fluorescent labeling by 16 (micrographs): 500 nM, 30 min preincubation at 37 °C, 16 500 nM, 60 min. An outline of the steps: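 Stably P2Y6R-expressing 1321N1 astrocytoma cells were exposed to an Alexa Fluor 488-conjugated nucleotide agonist (500 nM, 60 min, 37 °C), with or without a known P2Y6R agonist or a diisothiocyanate antagonist. Green fluorescence was imaged on a fluorescence microscope (excitation 495 nm, emission 519 nm).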

The target of the next assay is human (h) P2Y6R (Homo sapiens, UniProt Q15077). Put plainly: PLC activation in 1321N1 human astrocytoma cells stably expressing the hP2Y6R. The format is cell-based. An outline of the steps: (§1)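 Agonist-induced phospholipase C activation in 1321N1 human astrocytoma cells stably expressing recombinant human P2Y6, P2Y2 or P2Y4 receptor. EC50 values are given as mean ± SEM. Efficacy is expressed as percent of the maximal activation by a full agonist at 10 μM. Subtype selectivity is taken as the ratio of EC50 values.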

The next assay has as its target hP2Y4R (Homo sapiens, UniProt P51582). As to the kind of experiment: PLC activation in 1321N1 cells stably expressing the hP2Y4R. The format is cell-based. The note with it: percent of maximal activation by full agonist at 10 μM. In outline:
as §1

The next assay concerns the target hP2Y2R (Homo sapiens, UniProt P41231). Put plainly: PLC activation in 1321N1 cells stably expressing the hP2Y2R. The format is cell-based. As to conditions: for EC50: read-out: Potency, EC50, P2Y2, 1321N1 astrocytoma cells expressing recombinant hP2Y2, mean ± SEM, NE = no effect. An outline of the steps: as §1
The target in the next assay is hP2Y1R (Homo sapiens, UniProt P47900). As to the kind of experiment: Labeling of 1321N1 cells expressing the hP2Y1R. The format is cell-based. The note with it: data not shown.
Assay [3] concerns 1321N1 astrocytoma cells not expressing a P2YR. Put plainly: Fluorescence microscopy of 1321N1 astrocytoma cells not expressing a P2YR. Format: cell-based, human. The note with it: incubated with 16. An outline of the steps:
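Confocal microscopy of 1321N1 astrocytoma cells incubated with the fluorescent test compound at 2 μM (figure panels give 1 μM) for 60 min at 37 °C. Cell-associated fluorescence was compared with receptor-expressing cells and with cells without the probe.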

A further assay deals with T1, hP2Y14R (Homo sapiens, UniProt Q15391).
T1 sequence (Q15391 1-338): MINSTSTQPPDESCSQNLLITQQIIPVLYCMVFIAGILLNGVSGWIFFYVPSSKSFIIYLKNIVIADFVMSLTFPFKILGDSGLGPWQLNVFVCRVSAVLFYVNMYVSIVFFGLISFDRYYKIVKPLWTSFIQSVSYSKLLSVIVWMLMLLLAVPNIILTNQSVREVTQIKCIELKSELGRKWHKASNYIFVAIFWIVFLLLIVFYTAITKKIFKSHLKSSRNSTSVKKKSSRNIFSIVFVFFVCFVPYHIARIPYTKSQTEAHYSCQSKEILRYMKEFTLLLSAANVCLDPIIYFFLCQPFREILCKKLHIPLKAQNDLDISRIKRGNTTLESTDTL
Format: cell-based. The note with it: concentrations up to 10 μM; C6 rat glioma cells.

Assay [4] concerns control 1321N1 astrocytoma cells. Put plainly: FCM labeling of control 1321N1 astrocytoma cells. Format: cell-based, human. The note with it: 60 min incubation. In outline: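 Whole-cell flow cytometry labelling with the Alexa Fluor 488-tagged test compound, 400 nM. Autofluorescence came from cells without the probe. Nonspecific binding was taken in the presence of 100 μM UDP, and specific binding is total minus nonspecific. Fluorescence was converted to molecules of equivalent soluble fluorochrome (MESF). Histograms are from one of three independent experiments.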

Chain of P2Y6R-expressing 1321N1 astrocytoma cells (Q15077 whole entry): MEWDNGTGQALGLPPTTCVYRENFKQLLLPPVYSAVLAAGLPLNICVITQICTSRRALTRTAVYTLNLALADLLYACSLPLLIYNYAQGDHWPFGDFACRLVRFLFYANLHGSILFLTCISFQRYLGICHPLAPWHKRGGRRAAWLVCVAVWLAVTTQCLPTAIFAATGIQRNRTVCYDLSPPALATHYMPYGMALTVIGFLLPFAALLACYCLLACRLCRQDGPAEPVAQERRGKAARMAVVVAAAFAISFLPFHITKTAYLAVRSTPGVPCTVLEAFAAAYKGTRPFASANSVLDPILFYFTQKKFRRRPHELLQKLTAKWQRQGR
Chain of P2Y6R expressed on 1321N1 astrocytoma cells (Q15077 whole entry): as above
Chain of human (h) P2Y6R (Q15077 whole entry): as above
Chain of hP2Y4R (P51582 whole entry): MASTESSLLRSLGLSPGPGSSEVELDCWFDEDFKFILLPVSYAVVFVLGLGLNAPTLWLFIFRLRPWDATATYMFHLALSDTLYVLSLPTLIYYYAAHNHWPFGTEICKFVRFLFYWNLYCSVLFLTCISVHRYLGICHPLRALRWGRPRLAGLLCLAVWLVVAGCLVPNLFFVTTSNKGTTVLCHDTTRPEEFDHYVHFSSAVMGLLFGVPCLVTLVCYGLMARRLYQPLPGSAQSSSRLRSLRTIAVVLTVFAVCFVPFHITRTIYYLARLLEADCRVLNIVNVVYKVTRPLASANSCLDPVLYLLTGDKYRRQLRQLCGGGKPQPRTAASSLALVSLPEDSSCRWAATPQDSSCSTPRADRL
Chain of hP2Y2R (P41231 whole entry): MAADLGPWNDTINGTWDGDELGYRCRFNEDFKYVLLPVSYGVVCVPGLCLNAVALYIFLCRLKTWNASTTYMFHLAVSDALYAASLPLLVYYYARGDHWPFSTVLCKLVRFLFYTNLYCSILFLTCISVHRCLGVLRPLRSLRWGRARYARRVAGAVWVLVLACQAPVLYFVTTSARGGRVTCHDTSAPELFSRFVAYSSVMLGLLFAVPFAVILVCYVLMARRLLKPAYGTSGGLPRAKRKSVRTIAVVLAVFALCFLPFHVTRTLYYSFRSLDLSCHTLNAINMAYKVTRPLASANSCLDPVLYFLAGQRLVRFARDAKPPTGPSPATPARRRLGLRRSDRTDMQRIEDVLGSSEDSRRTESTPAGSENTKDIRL
Chain of hP2Y1R (P47900 whole entry): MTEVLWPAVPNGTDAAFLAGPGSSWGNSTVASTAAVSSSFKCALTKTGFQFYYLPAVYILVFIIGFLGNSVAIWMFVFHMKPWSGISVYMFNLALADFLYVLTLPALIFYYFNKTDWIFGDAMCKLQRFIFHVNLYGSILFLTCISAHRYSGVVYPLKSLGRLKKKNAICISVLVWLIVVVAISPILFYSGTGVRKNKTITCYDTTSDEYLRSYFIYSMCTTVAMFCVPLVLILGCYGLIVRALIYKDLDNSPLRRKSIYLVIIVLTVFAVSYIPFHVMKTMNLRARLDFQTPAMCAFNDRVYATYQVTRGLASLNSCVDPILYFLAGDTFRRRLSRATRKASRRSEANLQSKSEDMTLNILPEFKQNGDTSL

Usually EC50 stands for the concentration that produces a half-maximal response. Turning to `O=c1ccn([C@@H]2O[C@H](COP(=O)(O)OP(=O)(O)O)[C@@H](O)[C@H]2O)c(=O)[nH]1` [Compound 1, Uridine 5′-diphosphate], the EC50 in the assay on P2Y6R (endogenous agonist) was 0.3 µM. The “Inhibition of fluorescent binding of 16 to 1321N1-P2Y6R cells” value (shortened to “Inhibition … to 1321N1-P2Y6R cells”) in assay [1] (10 μM) is given as “significant reduction of labeling”.
As for `O=C(Cn1c(=O)ccn([C@@H]2O[C@H](COP(=O)(O)OP(=O)(O)O)[C@@H](O)[C@H]2O)c1=O)c1ccccc1` [Compound 2, 3-phenacyl-UDP], in the assay on P2Y6R, the EC50 was 0.07 µM.
Regarding `O=c1[nH]/c(=N\OCc2ccccc2)ccn1[C@@H]1O[C@H](COP(=O)(O)OP(=O)(O)O)[C@@H](O)[C@H]1O` [Compound 6, N^4-benzyloxy-CDP], in the assay with P2Y6R, the “P2Y6R selectivity vs. P2Y2R” value is reported as 82 fold and the “P2Y6R selectivity vs. P2Y4R” value was 44 fold.
With `CO/N=c1/ccn([C@@H]2O[C@H](COP(=O)(O)OP(=O)(O)OP(=O)(O)OC[C@H]3O[C@@H](n4ccc(=O)[nH]c4=O)[C@H](O)[C@@H]3O)[C@@H](O)[C@H]2O)c(=O)[nH]1` [Compound 8, P^1-(Uridine 5′-)-P^4-(N^4-methoxycytidine 5′-) triphosphate], the “Inhibition of fluorescent labeling by 16 (micrographs)” value in assay [2] is recorded as “inhibit fluorescent labeling”. Also, in assay [1] (0.5 μM), the “Inhibition … to 1321N1-P2Y6R cells” value is reported as “significant reduction of labeling”.
With `O=c1[nH]/c(=N\OCc2cccc(Br)c2)ccn1[C@@H]1O[C@H](COP(=O)(O)OP(=O)(O)O)[C@@H](O)[C@H]1O` [Compound 10], at human (h) P2Y6R (ratio of EC50 values), the “Selectivity toward the P2Y6R in comparison to the P2Y4R” value is reported as more than 260 fold.
`O=c1[nH]/c(=N\OCc2ccc(I)cc2)ccn1[C@@H]1O[C@H](COP(=O)(O)OP(=O)(O)O)[C@@H](O)[C@H]1O` [Compound 13]: the “% activation, P2Y4” value on hP2Y4R is less than 50% ^c. The EC50 on hP2Y2R was more than 10 µM.
For `CO/N=c1/ccn([C@@H]2O[C@H](COP(=O)(O)OP(=O)(O)OP(=O)(O)Oc3ccc4ccccc4c3)[C@@H](O)[C@H]2O)c(=O)[nH]1` [Compound 20], at hP2Y4R, the “% activation, P2Y4” value is given as less than 50% ^c.
In the case of `C#CCCOP(=O)(O)OP(=O)(O)OP(=O)(O)OC[C@H]1O[C@@H](n2cc/c(=N/OCc3ccccc3)[nH]c2=O)[C@H](O)[C@@H]1O` [Compound 22], the “% activation, P2Y4” value on hP2Y4R is recorded as less than 50% ^c. Moreover, the “% activation, P2Y2” value on hP2Y2R (percent of maximal activation by full agonist at 10 μM) is recorded as less than 50% ^c.
Turning to `C#CCCCOP(=O)(O)OP(=O)(O)OP(=O)(O)OC[C@H]1O[C@@H](n2cc/c(=N/OCc3ccccc3)[nH]c2=O)[C@H](O)[C@@H]1O` [Compound 23], the “Potency, EC50, P2Y6” value on human (h) P2Y6R (1321N1 astrocytoma cells expressing recombinant hP2Y6, mean ± SEM) was “nearly inactive”. In addition, the “% activation, P2Y4” value on hP2Y4R is less than 50% ^c. Besides, the EC50 at hP2Y2R was more than 10 µM.
Turning to `S=C=Nc1cccc(NC(=S)NCCCCNC(=S)Nc2cccc(N=C=S)c2)c1` [MRS2578], the “Inhibition of fluorescent labeling by 16 (micrographs)” value in assay [2] is “inhibit fluorescent labeling”. Further, in [1] (1 μM), the “Inhibition … to 1321N1-P2Y6R cells” value is “significant reduction of labeling”.
Turning to “(N^4-(3-(AlexaFluor-NH-(CH2)6-triazole-(CH2)2-C≡C)-benzyloxy))-CDP [Compound 16]”, the “Specific labeling of 1321N1 cells expressing the hP2Y1R” value at hP2Y1R is recorded as “no specific labeling”. Further, the “Cell-associated fluorescence, localization” value in [2] (2 μM, 60 min incubation at 37 °C, confocal microscopy) is “receptor-dependent and mainly intracellular”. On human (h) P2Y6R (ratio of EC50 values), the “Selectivity toward the P2Y6R in comparison to the P2Y2R” value worked out at 280 fold and the “Selectivity toward the P2Y6R in comparison to the P2Y4R” value was more than 1100 fold. Besides, the EC50 at human (h) P2Y6R (read-out: Potency, EC50, P2Y6, 1321N1 astrocytoma cells expressing recombinant hP2Y6, mean ± SEM) was 0.009 ± 0.0019 µM. Moreover, the “P2Y6R potency gain over immediate precursor 15” value at human (h) P2Y6R (vs 15 lacking the fluorophore) worked out at 11 fold. The “Fluorescence of cells not expressing a P2YR” value in assay [3] is listed as “no increase in fluorescence”. On hP2Y14R, the “Activation of the hP2Y14R” value is “did not activate”. Further, at hP2Y4R, the “% activation, P2Y4” value is recorded as less than 50% ^c. Moreover, the half-maximal effective concentration (EC50) at hP2Y2R was 2.5 ± 0.66 µM. In assay [4], the “Specific labeling of control 1321N1 cells” value is “no specific labeling”.
Take “N^4-(3-(Cy5-NH-(CH2)6-triazole-(CH2)2-C≡C)-benzyloxy)-CDP [Compound 17]”: in [1] (100 nM to 1 μM), the “Blockade of cell labeling by 100 μM UDP” value is “could not be blocked” and the “Dependence of 1321N1 cell labeling on P2Y6R expression” value is reported as “independent of the expression of the P2Y6R”.
